ARFGAP1 inh: rat ARFGAP1 inhibition; Q62848; Arfgap1-stimulated ARF1 GTP hydrolysis, GDP FP detection; inhibition, % at 16.5 µM; 360,000 compounds, 0.26% hits; AID 651572;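 active = inhibition above a per-plate limit, mean inhibition of low control wells plus 3 SD, cut at about 25% in these data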;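 note: 0% = DMSO wells with enzyme and 100% = wells lacking Arfgap1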
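material = rat Arfgap1 catalytic domain, aa 1-136 | also added = human ARF1(Δ1-17)-GTP substrate | compound dosing = one concentration, 16.5 µM, DMSO 1.26% | times = GTP hydrolysis reaction 2 h at 25 °C | measured by = FP, GDP Alexa 633 tracer displaced from anti-GDP antibody, 620/688 nm | evaluation = percent inhibition of Arfgap1-stimulated GTP hydrolysis | replication = single well per compound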
Calb FLC: C. albicans growth modulation with fluconazole | 300,000 compounds, 0.57% hits | C. albicans CaCi-2 + fluconazole, Alamar Blue growth, 48 h | growth inhibition, % (concentration not given with the values);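 active = growth inhibition above about 58% in most replicates, limit read from the data, passing the limit was not always enough; inconclusive = exactly half the replicates above a set limit; inactive = most replicates below a set limit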;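 note: all wells also contain fluconazole at 8 µg/ml as a sub-toxic cotreatment; 0% = median of DMSO wells and 100% = median of geldanamycin control wells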
PHOSPHO1 block: blocks human PHOSPHO1 phosphatase activity; inhibition, % at 13.3 µM; Q8TCT1; recombinant PHOSPHO1, absorbance phosphatase assay; 290,000 compounds, 1.1% hits; in the data active = inhibition above about 60%
IMP-1 inh: inhibitors of Pseudomonas aeruginosa IMP-1 metallo-beta-lactamase; inhibition, % at 5.6 µM; AID 1556; purified IMP-1, nitrocefin hydrolysis, epi-absorbance fluorescence; 290,000 compounds, 0.45% hits;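 active = inhibition above the mean plus 3 SD of all compounds in the same screening run, cut at about 4.5% in these data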;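 note: 0% = IMP-1 with DMSO and 100% = DMSO wells lacking enzyme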
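System: Purified IMP-1 | Read-out basis: Percent enzyme inhibition | Controls: IMP-1 with DMSO as 0%, enzyme-free DMSO as 100% | Replicates: One well per compound | Doses: 5.6 µM nominal single concentration | Detection: Epi-absorbance fluorescence, 480 nm excitation, 530 nm emission | Incubation: 25 °C, 15 min preincubation, 25 min reaction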
VIM-2 inh: blocks Pseudomonas aeruginosa VIM-2 metallo-beta-lactamase. purified VIM-2, nitrocefin hydrolysis, epi-absorbance fluorescence. 290,000 compounds, 0.89% hits. inhibition, % at 5.6 µM;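 active = inhibition above the mean of all tested compounds plus 3 SD, cutoff set per screening run, cut at about 7.5% in these data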;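 note: red hydrolysis product quenches plate fluorescence so inhibitors raise well fluorescence; 0% = enzyme with DMSO and 100% = DMSO without enzyme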
ASAP1 GAP inh: ASAP1 ArfGAP inhibition; 360,000 compounds, 0.19% hits; ASAP1-stimulated ARF1 GTP hydrolysis, GDP FP detection; inhibition, % at 16.5 µM; AID 624377; in the data active = inhibition above about 25%;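 note: 0% = vehicle with enzyme and substrate and 100% = no enzyme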
ARFGAP1 confirm: confirmation of rat ARFGAP1 inhibitors; shares compounds with ARFGAP1 inh; ARFGAP1-stimulated ARF1 GTP hydrolysis, GDP tracer FP; inhibition, % at 16.5 µM; 890 compounds, 30% hits;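 active = average inhibition over triplicates above the hit cutoff set in the earlier primary screen, cut at about 25% in these data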;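 note: 0% = Arfgap1 plus ARF1-GTP with DMSO and 100% = wells lacking Arfgap1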
Target sequence (Q62848 whole entry, looked up): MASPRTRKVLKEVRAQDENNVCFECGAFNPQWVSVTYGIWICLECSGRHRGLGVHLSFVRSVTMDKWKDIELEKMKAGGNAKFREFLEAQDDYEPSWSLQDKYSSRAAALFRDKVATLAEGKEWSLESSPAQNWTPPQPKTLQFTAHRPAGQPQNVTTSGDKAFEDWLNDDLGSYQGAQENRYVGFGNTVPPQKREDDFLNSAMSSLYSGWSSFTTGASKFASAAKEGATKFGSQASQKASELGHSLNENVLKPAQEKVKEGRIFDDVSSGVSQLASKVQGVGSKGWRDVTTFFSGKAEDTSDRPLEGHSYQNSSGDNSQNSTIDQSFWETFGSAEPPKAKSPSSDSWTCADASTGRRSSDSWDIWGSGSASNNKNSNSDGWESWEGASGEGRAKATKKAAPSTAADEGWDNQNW
Active calls of the source: *; ? = inconclusive; . = not tested or not shown; + = active, no number. Most compounds without a hit are left out; they make up all but 2.6% or so of the library.

SMILES	ARFGAP1 inh	Calb FLC	PHOSPHO1 block	IMP-1 inh	VIM-2 inh	ASAP1 GAP inh	ARFGAP1 confirm
O=[N+]([O-])c1cc(C(F)(F)F)ccc1NCCc1c[nH]c2ccccc12	10	23	-16	1	0	-1	.
COc1ccc(CCn2c(-c3ccc(Cl)cc3)n[nH]c2=S)cc1OC	-8	1	-63	-3	-1	1	.
CCn1nc(NC(=O)c2cccnc2)c2cc3ccccc3nc21	27*	10	13	-3	-1	9	8
CCCn1c(C(C)Nc2nc(-c3ccc(C)cc3)cs2)nc2ccccc21 (configuration not stated)	-2	-31	-2	-2	-2	10	.
CC(C)Cc1ccc(C(C)NC(=O)Cc2ccc(S(=O)(=O)N3CCOCC3)s2)cc1 (configuration not stated)	25*	12	.	.	.	1	4
O=C(N/N=C/c1ccccn1)c1cc(-c2ccc3ccccc3c2)n[nH]1	29*	?	6	-4	-2	14	100*
COc1ccc(C2=Nn3c(nnc3-c3cccnc3)SC2)cc1OC	-3	?	2	.	.	-6	.
O=C(Nc1ccc(Nc2ccncc2)cc1)c1ccc(Nc2ccnc3ccc([N+](=O)[O-])cc23)cc1[N+](=O)[O-]	74*	-3	34	9.1*	2	15	+
CCN1CCN(c2ccc(S(=O)(=O)N3CCCCC3)cc2NC(=O)/C=C/c2ccc(OC)c(OC)c2)CC1	30*	-5	.	.	.	19	45*
C=CCOc1ccc(/C=C/C(=O)Nc2ccc(C(=O)NC)cc2)cc1	29*	29	5	-4	0	19	37*
CCCc1cc(=O)[nH]c(SCC(=O)N2CCN(S(=O)(=O)c3ccc4ccccc4c3)CC2)n1	25*	1	3	-5	-2	7	-2
Cc1c(CCC(=O)O)c(=O)oc2cc3occ(-c4ccc(Cl)cc4)c3cc12	-7	28	46	-1	1	1	.
O=C(Nc1ccc2oc(=O)ccc2c1)c1ccc(-c2cccc([N+](=O)[O-])c2)o1	71*	-3	-6	-2	-2	63*	107*
CC(C)Oc1cc(F)ccc1-c1cc(C(=O)NCc2cccs2)[nH]n1	15	.	.	.	.	-3	.
Cc1c(CN2CCN(c3ncc(Cc4ccccc4)cn3)CC2)c(=O)n(-c2ccccc2)n1C	-9	.	.	.	.	8	.
Cc1cc(C(C#N)c2ccccc2)n2ncnc2n1 (configuration not stated)	6	.	19	-6	-4	-2	.
CCCCCc1nc2c(=O)n(C)c3ccccc3c2o1	-12	-13	-11	-5	3	-14	.
CN(Cc1ccccc1)C(=O)c1nc[nH]c1C(=O)N(C)Cc1ccccc1	27*	.	.	.	.	4	-4
COCCN=C1Sc2nc3cc(C)c(C)cc3cc2CN1Cc1cccs1	-1	10	-8	0	-1	12	.
COC(=O)N[C@H]1CC=C[C@@H]1Cc1cccc(Oc2ccccc2)c1	3	.	.	.	.	-2	.
N#Cc1cc2cc(Cl)ccc2[nH]c1=O	-1	.	.	.	.	0	.
Cc1ccc(S(=O)(=O)N(C)c2ccc(C(=O)NCc3ccccn3)cc2)cc1	13	7	37	-2	-1	-5	.
CCN(CC)c1ccc(C(=C2C=CC(=[N+](CC)CC)C=C2)c2ccc(N(CC)CC)cc2)cc1	36*	.	.	.	.	18	24
CC(=O)NCCc1ccc(S(=O)(=O)Nc2ccc(NC(=O)c3ccc(F)cc3)cc2)cc1	29*	-6	36	-1	-3	1	3
Cc1cccn2c(=O)c3cc(C(=O)NCc4ccco4)c(=N)n(CCc4ccccc4)c3nc12	-6	.	16	-1	1	-8	.
Cc1ccnc(Nc2ccc(CCO)cc2)n1	27*	.	.	.	.	-6	3
COC(=O)/C(C#N)=C/c1ccc(C)o1	25*	3	-16	-5	-2	7	-4

Source: PubChem BioAssay (several laboratories)
